Here are results for five compounds from paper PMC4770456 (Food chemistry, 2016).

As usually defined, the IC50 is the point on the concentration scale where inhibition reaches its midpoint. The EC50 is the midpoint of the concentration-response curve.

Where two headings read alike, the source gives them in different places.

In one series the target is K-Ras (Homo sapiens, UniProt P01116). Briefly: K-Ras inhibitory assay. In kind it is cell-based. Particulars: for K-Ras (HT-29) IC50: HT-29 cells, EGF 5 ng/ml. Summed up: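 HT-29 cells in RPMI-1640 with penicillin/streptomycin were exposed to test compound for 3 h at 37°C, 5% CO2. They were then PBS-washed, stimulated with EGF (5 ng/ml, 2 min) and lysed with protease inhibitor. Protein was quantified, and Ras GTPase chemiluminescent ELISA used anti-K-Ras (1:5000, 1 h, room temperature) with HRP secondary and a luminescence read-out. IC50 from triplicate measurements.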

The target in another series is PARP-1 (Homo sapiens, UniProt P09874). Briefly: PARP-1 inhibitory assay. In kind it is biochemical. The procedure, abridged:
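Wells were histone-coated overnight at 4°C, blocked, then given activated DNA in PARP-1 and assay buffers. Test compound, diluted in 10% DMSO, was added before PARP-1 enzyme, followed by 1 h at 20°C. After washing, streptavidin-HRP was added (30 min, 20°C), then chemiluminescent substrate, with luminescence read at 410 nm. IC50 from triplicate measurements.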

The subject of the next series is HT-29 cells. Briefly: SRB cytotoxicity assay. It is filed as cell-based, human. Particulars: for EC50: read-out: Cytotoxicity EC50. (In general: In SRB staining, fixed cells bind dye roughly in proportion to their protein.)
For another series, the target named is NF-κB p65 (Homo sapiens, UniProt Q04206). Description: NF-κB p65 inhibitory assay. It is filed as cell-based.
The mark [1] stands for this setting: read-out: PARP-1 IC50, enzyme assay.
Setting [2] is: read-out: Cytotoxicity (HT-29) IC50, HT-29 cells, 72 h, SRB.

Sequence of PARP-1 (P09874 whole entry): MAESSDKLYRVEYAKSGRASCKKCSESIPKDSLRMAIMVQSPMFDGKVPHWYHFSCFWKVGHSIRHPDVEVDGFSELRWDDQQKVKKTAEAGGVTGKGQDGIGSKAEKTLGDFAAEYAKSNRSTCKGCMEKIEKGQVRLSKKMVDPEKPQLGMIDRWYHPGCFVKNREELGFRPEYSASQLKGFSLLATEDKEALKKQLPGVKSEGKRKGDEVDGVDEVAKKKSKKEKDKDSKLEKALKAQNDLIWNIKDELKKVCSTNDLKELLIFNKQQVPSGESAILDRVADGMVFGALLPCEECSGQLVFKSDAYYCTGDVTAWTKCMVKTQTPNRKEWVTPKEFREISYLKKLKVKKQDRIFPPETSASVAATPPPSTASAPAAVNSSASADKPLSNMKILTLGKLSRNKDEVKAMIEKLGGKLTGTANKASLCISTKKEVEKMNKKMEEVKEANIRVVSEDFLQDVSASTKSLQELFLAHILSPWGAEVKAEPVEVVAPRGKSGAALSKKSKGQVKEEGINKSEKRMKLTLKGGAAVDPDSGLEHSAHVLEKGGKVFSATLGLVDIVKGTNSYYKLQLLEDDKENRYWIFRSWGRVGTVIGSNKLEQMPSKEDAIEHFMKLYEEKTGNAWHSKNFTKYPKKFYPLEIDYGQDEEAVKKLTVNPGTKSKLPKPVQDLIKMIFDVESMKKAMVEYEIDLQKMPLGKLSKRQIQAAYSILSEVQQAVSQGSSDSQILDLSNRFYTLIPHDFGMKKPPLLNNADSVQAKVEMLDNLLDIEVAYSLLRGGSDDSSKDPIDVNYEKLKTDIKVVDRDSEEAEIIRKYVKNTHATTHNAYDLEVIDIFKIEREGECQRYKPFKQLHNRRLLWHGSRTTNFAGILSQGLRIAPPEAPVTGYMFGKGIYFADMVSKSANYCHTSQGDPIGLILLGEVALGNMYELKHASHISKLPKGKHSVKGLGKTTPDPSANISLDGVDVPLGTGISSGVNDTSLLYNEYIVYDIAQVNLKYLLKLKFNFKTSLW
Sequence of K-Ras (P01116 1-188 isoform P01116-2): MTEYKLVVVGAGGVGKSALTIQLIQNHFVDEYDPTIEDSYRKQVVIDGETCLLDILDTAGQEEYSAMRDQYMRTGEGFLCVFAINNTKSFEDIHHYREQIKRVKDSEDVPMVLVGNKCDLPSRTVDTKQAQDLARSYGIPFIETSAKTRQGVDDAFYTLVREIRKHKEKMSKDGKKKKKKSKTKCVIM
Sequence of NF-κB p65 (Q04206 whole entry): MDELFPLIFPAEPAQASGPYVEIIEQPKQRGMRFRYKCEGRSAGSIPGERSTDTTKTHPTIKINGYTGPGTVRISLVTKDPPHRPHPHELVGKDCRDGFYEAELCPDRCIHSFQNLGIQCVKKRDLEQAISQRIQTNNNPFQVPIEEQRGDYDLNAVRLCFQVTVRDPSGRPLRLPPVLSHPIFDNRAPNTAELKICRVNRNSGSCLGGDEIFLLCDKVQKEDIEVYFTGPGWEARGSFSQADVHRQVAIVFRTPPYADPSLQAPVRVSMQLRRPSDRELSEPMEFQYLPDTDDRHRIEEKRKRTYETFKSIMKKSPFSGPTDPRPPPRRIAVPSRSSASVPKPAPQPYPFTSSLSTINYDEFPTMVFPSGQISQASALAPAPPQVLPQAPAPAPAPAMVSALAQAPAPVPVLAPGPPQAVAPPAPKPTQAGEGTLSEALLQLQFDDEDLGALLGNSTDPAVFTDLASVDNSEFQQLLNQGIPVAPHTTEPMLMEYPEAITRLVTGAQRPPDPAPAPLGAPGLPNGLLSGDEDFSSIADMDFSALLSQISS

Take `C=CCc1cc(OC)c(OC(C)C(OC(C)=O)c2ccc(OC)c(OC)c2)c(OC)c1` (stereo not drawn) [Compound 2, benzenemethanol, α-[(1, R)-1-[2,6-dimethoxy-4-(2-propen-1-yl)phenoxy]ethyl]-3,4-dimethoxy-1-acetate]: the “K-Ras (HT-29) IC50” value on K-Ras is given as “Not active”. In addition, the IC50 at PARP-1 (setting [1]) turned out to be 1 nM.
Regarding `C=CCc1cc(OC)c(OC(C)C(OC(C)=O)c2ccc3c(c2)OCO3)c(OC)c1` (stereo not drawn) [Compound 4, 1,3-benzodioxole-5-methanol,α-[1-[2,6-dimethoxy-4-(2-propenyl)phenoxy]ethyl]-acetate], at K-Ras, the “K-Ras (HT-29) IC50” value is “Not active”. Moreover, the half-inhibitory concentration (IC50) in the series on HT-29 cells (setting [2]) was 24 nM; on NF-κB p65 (read-out: NF-κB (HeLa) IC50, p65, HeLa cells, TNFα) it was 3.4 nM. Further, the EC50 in the series with HT-29 cells (HT-29 cells, 72 h, SRB) turned out to be 24 nM.
`CC=Cc1cc(OC)cc(C(C)C(O)c2cc(OC)c(OC)c(OC)c2)c1` (centres unmarked) [Compound 1]: the 50% inhibitory concentration (IC50) was 10500 nM against K-Ras and 3040 nM at PARP-1. In addition, the “NF-κB inhibitory activity (in words)” value at NF-κB p65 (HeLa cells) is reported as “no NF-κB inhibitory activity”. At NF-κB p65 (p65, HeLa cells, TNFα), the “NF-κB (HeLa) IC50” value was “Not active”.
For `CC(=O)O[C@H]1C(=O)[C@@]2(C)[C@H]([C@H](OC(=O)c3ccccc3)[C@]3(O)C[C@H](OC(=O)[C@H](O)[C@@H](NC(=O)c4ccccc4)c4ccccc4)C(C)=C1C3(C)C)[C@]1(OC(C)=O)CO[C@@H]1C[C@@H]2O` [paclitaxel, reference compound], the EC50 in the series on HT-29 cells (Homo sapiens, HT-29, 72 h) is 0.5 nM. The IC50 with HT-29 cells (Homo sapiens, HT-29, read-out: Cytotoxicity (HT-29) IC50) amounted to 0.5 nM.
As to `C/C=C/c1cc(OC)c2c(c1)C(C)C(c1cc(OC)c(OC)c(OC)c1)O2` (centres unmarked) [Compound 5, benzofuran, 2,3-dihydro-7-methoxy-3-methyl-5-(1E)-1-yl-2-(3,4,5-trimethoxyphenyl)], the “K-Ras (HT-29) IC50” value at K-Ras is reported as “Not active”. Moreover, the results for the IC50 with HT-29 cells (setting [2]) and at PARP-1 (setting [1]) were 3 nM and 3110 nM, respectively. The half-maximal effective concentration (EC50) in the series with HT-29 cells (HT-29 cells, 72 h, SRB) is 3 nM. Further, the “NF-κB (HeLa) IC50” value on NF-κB p65 (p65, HeLa cells, TNFα) was “Not active”.
